Assay [1] concerns Trypanosoma brucei. Nature of the assay: Inhibition of recombinant Trypanosoma brucei His6-tagged HK1 expressed in Escherichia coli M15(pREP) harboring pQE30 at 10 uM using glucose as substrate by spectrophotometric based glucose 6-phosphate dehydrogenase enzyme coupled assay. An outline of the steps:
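Purified recombinant TbHK1 incubated with the compound at a single fixed screening concentration, after which enzyme activity was scored. Percent inhibition is recorded relative to uninhibited enzyme.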

The nature of assay [2]: Inhibition of recombinant Trypanosoma brucei His6-tagged HK1 expressed in Escherichia coli M15(pREP) harboring pQE30 using glucose as substrate by spectrophotometric based glucose 6-phosphate dehydrogenase enzyme coupled assay.
The test system of assay [3] is Trypanosoma brucei. Nature of the assay: Antitrypanosomal activity against Trypanosoma brucei 427 bloodstream forms at 10 uM after 72 hrs by CellTiter-Blue fluorescence assay. To be noted: Trypanosoma brucei, 427, 72 h. Format: functional. An outline of the steps: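 Single-concentration growth screen of bloodstream-form cultures, run in triplicate. Percent inhibition was calculated against growth of parasites given DMSO vehicle on the same plate, which served as the negative control. EbS at the same concentration was included in each assay as a positive control.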
A general note: Resazurin is reduced to fluorescent resorufin, in cell work by metabolically active cells.

Assay [4] relates to Trypanosoma brucei. Nature of the assay: Antitrypanosomal activity against Trypanosoma brucei 427 bloodstream forms after 72 hrs by CellTiter-Blue fluorescence assay. Format: functional. To be noted: Trypanosoma brucei, 427, 72 h. The procedure, abridged: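 Bloodstream-form cultures were run as triplicate dose-response series to derive 50% effective concentrations. Compounds were taken to this stage only if they gave more than 50% growth inhibition in the single-concentration screen. DMSO vehicle served as the negative control, and EbS was included as a positive control in each assay.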

The nature of assay [5]: Inhibition of recombinant Trypanosoma brucei HK1 expressed in Escherichia coli or yeast using glucose as substrate by spectrophotometric based glucose 6-phosphate dehydrogenase enzyme coupled assay.
Assay [6] is described as follows: Inhibition of recombinant Trypanosoma brucei His6-tagged HK1 expressed in Escherichia coli M15(pREP) harboring pQE30 using glucose as substrate after 2 hrs by spectrophotometric based glucose 6-phosphate dehydrogenase enzyme coupled assay.
For assay [7], the system named is Trypanosoma brucei. Nature of the assay: Antitrypanosomal activity against Trypanosoma brucei bloodstream forms after 72 hrs by CellTiter-Blue fluorescence assay. Format: functional. The procedure, abridged:
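Bloodstream-form T. brucei cultures assayed in triplicate, with DMSO vehicle as negative control and a reference ebselen analogue as positive control on each plate. Growth inhibition is calculated against the DMSO controls of the same plate. Compounds giving over 50% inhibition in the single-concentration screen went on to triplicate dose-response curves to derive 50% effective concentrations.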

Turning to `COC(=O)c1ccc(-n2[se]c3ccccc3c2=O)cc1`, the inhibition (usually the percentage by which the read-out fell short of the control) in the assay on Trypanosoma brucei [1] is 79%. Also, in assay [2], the IC50 – broadly, the concentration at which inhibition is half-maximal – came to 3.16 µM. Further, 10 µM produced 38.6% inhibition with Trypanosoma brucei [3]. For the same compound, a half-maximal response in the assay with Trypanosoma brucei [4] (EC50) required 13 µM.

As for `O=C(O)c1cccc2c(=O)n(-c3ccccc3)sc12`, the inhibition in the assay on Trypanosoma brucei [1] is 0%. For the same compound, in assay [2], the IC50 is > 10 µM. The compound also gave an inhibition at 10 µM with Trypanosoma brucei [3] of 10.9%. For the same compound, in the assay with Trypanosoma brucei [4], the EC50 (in general, the midpoint of the concentration-response curve) is > 10 µM.

`O=C(O)Cn1sc2ccccc2c1=O`: the inhibition in the assay on Trypanosoma brucei [1] is 0.87%. Further, in assay [2], the IC50 is > 10 µM. The same compound yielded an inhibition at 10 µM with Trypanosoma brucei [3] of 77.6%. Further, in the assay on Trypanosoma brucei [4], it took 7.2 µM to reach a half-maximal effect (EC50).

For `O=C(O)c1nn(Cc2ccc(Cl)cc2Cl)c2ccccc12` [LONIDAMINE], the IC50 in assay [5] was 850 µM.

On to `CC(C)C[C@@H](NC(=O)[C@@H](CCCCN)NC(=O)[C@@H](C)NC(=O)CNC(=O)CNC(=O)c1cccc(-n2sc3ccccc3c2=O)c1)C(=O)O`, for which, in the assay on Trypanosoma brucei [1], the inhibition was 0%. Also, the half-maximal inhibitory concentration (IC50) in assay [2] is > 10 µM. In the assay with Trypanosoma brucei [3], this compound gave an inhibition at 10 µM of 0%. In the assay with Trypanosoma brucei [4], the EC50 is > 10 µM.

In the case of `CC(C)C[C@H](NC(=O)[C@H](CCCCN)NC(=O)[C@H](C)NC(=O)CCOCCOCCNC(=O)c1ccc(-n2sc3ccccc3c2=O)cc1)C(=O)O`, the inhibition in the assay with Trypanosoma brucei [1] is 0%. Further, the IC50 in assay [2] is > 10 µM. The compound also yielded an inhibition at 10 µM in the assay with Trypanosoma brucei [3] of 35.4%. For the same compound, in the assay with Trypanosoma brucei [4], the EC50 is > 10 µM.

In the case of `CC(C)C[C@@H](NC(=O)[C@@H](CCCCN)NC(=O)[C@@H](C)NC(=O)CNC(=O)CNC(=O)Cn1sc2ccccc2c1=O)C(=O)O`, the inhibition in the assay with Trypanosoma brucei [1] came to 3.7%. The IC50 in assay [2] is > 10 µM. The inhibition at 10 µM with Trypanosoma brucei [3] was found to be 28%. In the assay on Trypanosoma brucei [4], the concentration giving a half-maximal response (EC50) was > 10 µM.

For the compound `COC(=O)Cn1sc2ccccc2c1=O`, the inhibition in the assay with Trypanosoma brucei [1] was determined as 12.8%. For the same compound, the concentration for half-maximal inhibition (IC50) in assay [2] is > 10 µM. The compound further showed an inhibition at 10 µM in the assay on Trypanosoma brucei [3] of 98.3%. The compound also registered an EC50 with Trypanosoma brucei [4] of 0.28 µM.

In the case of `CC(C)C[C@H](NC(=O)[C@H](CCCCN)NC(=O)[C@H](C)NC(=O)CCOCCOCCNC(=O)c1ccc(-n2[se]c3ccccc3c2=O)cc1)C(=O)O`, the inhibition in the assay with Trypanosoma brucei [1] is 0%. For the same compound, the IC50 in assay [2] was > 10 µM. The same compound displayed an inhibition at 10 µM in the assay with Trypanosoma brucei [3] of 25%. Further, in the assay on Trypanosoma brucei [4], the EC50 is > 10 µM.

In the case of `O=C(O)c1cccc(-n2sc3ccccc3c2=O)c1`, in the assay on Trypanosoma brucei [1], the inhibition was found to be 0%. Besides, in assay [2], the IC50 is > 10 µM. Further, the inhibition at 10 µM in the assay on Trypanosoma brucei [3] amounted to 15.8%. Moreover, the EC50 with Trypanosoma brucei [4] was > 10 µM.

Take `CC(C)C[C@@H](NC(=O)[C@@H](CCCCN)NC(=O)[C@@H](C)NC(=O)CNC(=O)CNC(=O)c1ccc(-n2[se]c3ccccc3c2=O)cc1)C(=O)O`: the inhibition with Trypanosoma brucei [1] was 0%. The IC50 in assay [2] is > 10 µM. In addition, at 10 µM the inhibition in the assay on Trypanosoma brucei [3] was 44.1%. Also, in the assay on Trypanosoma brucei [4], the EC50 was > 10 µM.

Take `COC(=O)c1ccc(-n2sc3ccccc3c2=O)cc1`: the inhibition in the assay on Trypanosoma brucei [1] worked out at 22.8%. In addition, the IC50 in assay [2] is > 10 µM. The same compound registered an inhibition at 10 µM in the assay on Trypanosoma brucei [3] of 66.5%. This compound registered an EC50 in the assay on Trypanosoma brucei [4] of 3.8 µM.

For `CC(C)C[C@@H](NC(=O)[C@@H](CCCCN)NC(=O)[C@@H](C)NC(=O)CNC(=O)CNC(=O)Cn1[se]c2ccccc2c1=O)C(=O)O`, the inhibition with Trypanosoma brucei [1] was 1.7%. Moreover, the IC50 in assay [2] was > 10 µM. Besides, the inhibition at 10 µM with Trypanosoma brucei [3] is 34.4%. Further, the EC50 with Trypanosoma brucei [4] is > 10 µM.

Regarding `O=c1c2ccccc2[se]n1-c1ccccc1` [EBSELEN], the IC50 in assay [6] turned out to be 0.05 µM. The same compound registered an EC50 in the assay on Trypanosoma brucei [7] of 2.9 µM.

`O=c1c2ccccc2sn1-c1ccccc1`: the IC50 in assay [6] is 2 µM. The compound further came in with an EC50 in the assay with Trypanosoma brucei [7] of 0.03 µM.

With `O=C(O)c1ccc(-n2sc3ccccc3c2=O)cc1`, the inhibition with Trypanosoma brucei [1] worked out at 0%. For the same compound, in assay [2], the IC50 was > 10 µM. Further, the inhibition at 10 µM with Trypanosoma brucei [3] was 0%. Also, the EC50 in the assay with Trypanosoma brucei [4] was > 10 µM.

For `O=C(O)c1ccc(-n2[se]c3ccccc3c2=O)cc1`, the inhibition in the assay on Trypanosoma brucei [1] turned out to be 17.2%. For the same compound, in assay [2], the IC50 is > 10 µM. For the same compound, the inhibition at 10 µM in the assay on Trypanosoma brucei [3] worked out at 12%. The EC50 in the assay on Trypanosoma brucei [4] is > 10 µM.

On to `COC(=O)c1cccc(-n2sc3ccccc3c2=O)c1`, for which the inhibition with Trypanosoma brucei [1] came out at 1.7%. Further, in assay [2], the IC50 is > 10 µM. Moreover, 10 µM produced 8.8% inhibition in the assay with Trypanosoma brucei [3]. The EC50 in the assay on Trypanosoma brucei [4] is > 10 µM.

On to `CC(C)C[C@@H](NC(=O)[C@@H](CCCCN)NC(=O)[C@@H](C)NC(=O)CNC(=O)CNC(=O)c1ccc(-n2sc3ccccc3c2=O)cc1)C(=O)O`, for which, in the assay with Trypanosoma brucei [1], the inhibition stood at 10.4%. Also, the IC50 in assay [2] was > 10 µM. This compound also registered an inhibition at 10 µM in the assay on Trypanosoma brucei [3] of 26.4%. Further, the half-maximal effective concentration (EC50) in the assay on Trypanosoma brucei [4] was > 10 µM.

Consider `O=C(O)c1cccc(-n2[se]c3ccccc3c2=O)c1`, for which, in the assay with Trypanosoma brucei [1], the inhibition stood at 18.5%. For the same compound, the IC50 in assay [2] is > 10 µM. Besides, in the assay on Trypanosoma brucei [3], at 10 µM the inhibition was 0%. In the assay on Trypanosoma brucei [4], the EC50 was > 10 µM.

Consider `COC(=O)c1cccc(-n2[se]c3ccccc3c2=O)c1`, for which the inhibition with Trypanosoma brucei [1] is 0%. For the same compound, the 50% inhibitory concentration (IC50) in assay [2] is > 10 µM. The same compound displayed an inhibition at 10 µM with Trypanosoma brucei [3] of 18%. The EC50 with Trypanosoma brucei [4] is > 10 µM.

For the compound `CC(C)C[C@@H](NC(=O)[C@@H](CCCCN)NC(=O)[C@@H](C)NC(=O)CNC(=O)CNC(=O)c1cccc2c(=O)n(-c3ccccc3)sc12)C(=O)O`, in the assay on Trypanosoma brucei [1], the inhibition stood at 0%. The IC50 in assay [2] is > 10 µM. Besides, in the assay on Trypanosoma brucei [3], 10 µM produced 0% inhibition. Further, in the assay on Trypanosoma brucei [4], the EC50 was > 10 µM.

As for `CC(C)C[C@@H](NC(=O)[C@@H](CCCCN)NC(=O)[C@@H](C)NC(=O)CNC(=O)CNC(=O)c1cccc2c(=O)n(-c3ccccc3)[se]c12)C(=O)O`, in the assay on Trypanosoma brucei [1], the inhibition turned out to be 0%. Further, the IC50 in assay [2] is > 10 µM. Testing at 10 µM in the assay on Trypanosoma brucei [3] gave an inhibition of 0%. Moreover, in the assay on Trypanosoma brucei [4], the EC50 was > 10 µM.

`CC(C)C[C@@H](NC(=O)[C@@H](CCCCN)NC(=O)[C@@H](C)NC(=O)CNC(=O)CNC(=O)c1cccc(-n2[se]c3ccccc3c2=O)c1)C(=O)O`: the inhibition in the assay on Trypanosoma brucei [1] was 0%. The IC50 in assay [2] was > 10 µM. Besides, the inhibition at 10 µM with Trypanosoma brucei [3] worked out at 28.4%. Besides, the half-maximal effective concentration (EC50) in the assay on Trypanosoma brucei [4] was > 10 µM.

As to `COC(=O)c1cccc2c(=O)n(-c3ccccc3)[se]c12`, the inhibition in the assay on Trypanosoma brucei [1] turned out to be 2.7%. For the same compound, in assay [2], the IC50 is > 10 µM. The compound also came in with an inhibition at 10 µM in the assay with Trypanosoma brucei [3] of 55.6%. For the same compound, a half-maximal effect in the assay with Trypanosoma brucei [4] (EC50) was put at 10 µM.

For the compound `O=C(O)c1cccc2c(=O)n(-c3ccccc3)[se]c12`, the inhibition with Trypanosoma brucei [1] amounted to 0%. Further, the IC50 in assay [2] is > 10 µM. The compound also registered an inhibition at 10 µM in the assay on Trypanosoma brucei [3] of 0%. Besides, the concentration for a half-maximal effect (EC50) in the assay on Trypanosoma brucei [4] was > 10 µM.

Consider `COC(=O)c1cccc2c(=O)n(-c3ccccc3)sc12`, for which, in the assay on Trypanosoma brucei [1], the inhibition was found to be 18%. Also, the IC50 in assay [2] was > 10 µM. In the assay with Trypanosoma brucei [3], this compound showed an inhibition at 10 µM of 52.5%. The EC50 with Trypanosoma brucei [4] came to 10 µM.

As to `O=C(O)Cn1[se]c2ccccc2c1=O`, the inhibition with Trypanosoma brucei [1] was 0%. Besides, the IC50 in assay [2] was > 10 µM. In the assay with Trypanosoma brucei [3], this compound had an inhibition at 10 µM of 0%. In addition, the EC50 in the assay on Trypanosoma brucei [4] is > 10 µM.

As for `COC(=O)Cn1[se]c2ccccc2c1=O`, the inhibition in the assay on Trypanosoma brucei [1] turned out to be 0%. Also, the IC50 in assay [2] is > 10 µM. The compound further showed an inhibition at 10 µM with Trypanosoma brucei [3] of 0%. Also, the EC50 with Trypanosoma brucei [4] is > 10 µM.

Values taken from ChEMBL document CHEMBL4000223, “Evaluation of substituted ebselen derivatives as potential trypanocidal agents” (Bioorg Med Chem Lett, 2017).
